Source: ChEMBL document CHEMBL3351261, “Induction of intrinsic apoptosis pathway in colon cancer HCT-116 cells by novel 2-substituted-5,6,7,8-tetrahydronaphthalene derivatives” (Eur J Med Chem, 2014)
Converted amounts (≈) assume the structure as drawn. The source made the active and inactive calls. The rule behind the calls is not given here.

Key:
[1] = Cytotoxicity against human HCT116 cells after 48 hrs by MTT method; type: functional, cell-based; conditions: HCT-116, 48 h
HepG2 = assay: Cytotoxicity against human HepG2 cells after 48 hrs by MTT method; type: functional, cell-based; conditions: HepG2, 48 h
HeLa = assay: Cytotoxicity against human HeLa cells after 48 hrs by MTT method; type: functional, cell-based
MCF7 = assay: Cytotoxicity against human MCF7 cells after 48 hrs by MTT method; type: functional, cell-based; conditions: MCF7, 48 h
HCT-116 [2] = assay: Induction of apoptosis in human HCT116 cells assessed as reduction of mitochondrial membrane potential after 2 hrs by JC-1 staining-based fluorescence assay; type: functional, cell-based
In short: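 HCT-116 cells in 96-well plates were preloaded with 10 µg/ml JC-1 in HBSS for 30 min at 37 °C, then incubated with or without compound for 2 h at 37 °C. The 590/527 nm emission ratio was read at zero time and at 2 h and expressed as % of the zero-time reading. CCCP served as positive control; mean of three readings ± SD.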

HCT-116 [3] = assay: Induction of necrosis in human HCT116 cells at IC50 by acridine orange/ethidium bromide staining-based fluorescence microscopy; type: functional
In short: (§1)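 Treated and untreated HCT-116 cells were stained with acridine orange/ethidium bromide (each 100 µg/ml mix in PBS) and examined under fluorescence microscopy, blinded. Cells with yellow condensed or fragmented nuclei were counted as apoptotic; bright orange chromatin in round nuclei was counted as necrotic. Each is reported as % of the dead-cell population.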

HCT-116 [4] = assay: Induction of DNA fragmentation in human HCT116 cells at IC50 after 30 mins relative to control; type: functional
In short: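 HCT-116 cells, treated or untreated, were resuspended in TE buffer (10 mM Tris, 1 mM EDTA, pH 8.0) and lysed 30 min in 5 mM Tris, 20 mM EDTA, 0.5% Triton X-100, pH 8.0. Fragmented DNA (supernatant) was separated from intact chromatin (pellet) by centrifugation and quantified with diphenylamine reagent. % fragmentation = supernatant DNA / pellet DNA; three measurements, mean ± SD.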

HCT-116 [5] = assay: Induction of apoptosis in human HCT116 cells at IC50 by acridine orange/ethidium bromide staining-based fluorescence microscopy; type: functional; in short: as §1
HCT-116 [6] = assay: Induction of apoptosis in human HCT116 cells assessed as cytochrome C accumulation by immunoblotting analysis; type: functional, cell-based
In short: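 HCT-116 cells were lysed in ice-cold buffer (pH 7.4) with NP40, Triton X-100 and protease/phosphatase inhibitors, then cleared at 14,000× g for 15 min at 4 °C; protein was measured by BCA. Soluble protein (20 µg) was dot-blotted on nitrocellulose and probed for cytochrome c, detected with HRP anti-goat antibody and OPD. Dot colour intensity is given as mean % of three replicates.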

HCT-116 [7] = assay: Induction of apoptosis in human HCT116 cells assessed as increase in total caspase level relative to control; type: functional, cell-based
In short: (§2)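 HCT-116 cells, treated or untreated, were lysed (pH 7.4) and cleared at 14,000× g, 15 min, 4 °C. Kit-based read-outs: total caspases via Red-VAD-FMK fluorescence (Ex 540/Em 570 nm); caspase-3 colorimetric at 405 nm; caspase-9 via LEHD-pNA cleavage, pNA at 405 nm. Results are fold over untreated cells.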

HCT-116 [8] = assay: Induction of apoptosis in human HCT116 cells assessed as increase in caspase-9 level relative to control; type: functional, cell-based; in short: as §2
HCT-116 [9] = assay: Induction of apoptosis in human HCT116 cells assessed as increase in caspase-3 level relative to control; type: functional, cell-based; in short: as §2

SMILES	IC50 [1] [µg/mL]	IC50 (HepG2) [µg/mL]	IC50 (HeLa) [µg/mL]	IC50 (MCF7) [µg/mL]	Activity (HCT-116 [2])	Activity (HCT-116 [3]) [%]	Activity (HCT-116 [4])	Activity (HCT-116 [5]) [%]	Activity (HCT-116 [6])	Activity (HCT-116 [7])	Activity (HCT-116 [8])	Activity (HCT-116 [9])
c1ccc(-c2cc3nccc(-c4ccc5c(c4)CCCC5)n3n2)cc1	26.7 (≈ 82 µM)	37.6 (≈ 116 µM)	36.2 (≈ 111 µM)	19.9 (≈ 61.2 µM)								
O=C(c1ccc2c(c1)CCCC2)c1coc2c1cc(O)c1ccccc12	36.2 (≈ 106 µM)	31.7 (≈ 92.6 µM)	40.5 (≈ 118 µM)	48.7 (≈ 142 µM)								
O=C(c1ccc2c(c1)CCCC2)c1coc2ccc(O)cc12	9.5 (≈ 32.5 µM)	39.2 (≈ 134 µM)	41.6 (≈ 142 µM)	40.3 (≈ 138 µM)	inactive	0	Active	77				
O=C(/C=C\Nc1ccc([N+](=O)[O-])cc1)c1ccc2c(c1)CCCC2	6.8 (≈ 21.1 µM)	27.4 (≈ 85 µM)	48.4 (≈ 150 µM)	28.5 (≈ 88.4 µM)		0	Active	77	Active	Active		
O=C(/C=C/N1CCOCC1)c1ccc2c(c1)CCCC2	7.2 (≈ 26.5 µM)	18.2 (≈ 67.1 µM)	41.2 (≈ 152 µM)	38.6 (≈ 142 µM)	inactive	0	Active	77				
COc1ccc(N/C=C\C(=O)c2ccc3c(c2)CCCC3)cc1	31.8 (≈ 103 µM)	31.8 (≈ 103 µM)	46.1 (≈ 150 µM)	43.1 (≈ 140 µM)								
c1cc(-c2ccc3c(c2)CCCC3)n2ncnc2n1	2.1 (≈ 8.39 µM)	15.9 (≈ 63.5 µM)	21.8 (≈ 87.1 µM)	48.2 (≈ 193 µM)	Active	0	Active	77	Active	Active	inactive	Active
CC(=O)O[C@H]1C(=O)[C@@]2(C)[C@H]([C@H](OC(=O)c3ccccc3)[C@]3(O)C[C@H](OC(=O)[C@H](O)[C@@H](NC(=O)c4ccccc4)c4ccccc4)C(C)=C1C3(C)C)[C@]1(OC(C)=O)CO[C@@H]1C[C@@H]2O [PACLITAXEL]	0.38 (≈ 0.445 µM)	0.59 (≈ 0.691 µM)	0.47 (≈ 0.55 µM)	0.61 (≈ 0.714 µM)			44%					
CN(C)/C=C/C(=O)c1ccc2c(c1)CCCC2	18.9 (≈ 82.4 µM)	22.3 (≈ 97.2 µM)	33.4 (≈ 146 µM)	29.3 (≈ 128 µM)								
O=C(/C=C/N1CCCCC1)c1ccc2c(c1)CCCC2	35.4 (≈ 131 µM)	39.1 (≈ 145 µM)	35.6 (≈ 132 µM)	41.1 (≈ 153 µM)								
O=C(Nc1ccc(-c2ccc3c(c2)CCCC3)oc1=O)c1ccccc1	47.7 (≈ 138 µM)	29.3 (≈ 84.8 µM)	38.3 (≈ 111 µM)	27.5 (≈ 79.6 µM)					Active	Active		
Cc1ccc(N/C=C\C(=O)c2ccc3c(c2)CCCC3)cc1	42.1 (≈ 144 µM)	42.7 (≈ 147 µM)	28.7 (≈ 98.5 µM)	43.6 (≈ 150 µM)								
O=C(/C=C\Nc1ccccc1)c1ccc2c(c1)CCCC2	41.6 (≈ 150 µM)	19.9 (≈ 71.7 µM)	30.6 (≈ 110 µM)	32.2 (≈ 116 µM)								
CC(=O)Nc1ccc(-c2ccc3c(c2)CCCC3)oc1=O	8.4 (≈ 29.6 µM)	45.3 (≈ 160 µM)	30.4 (≈ 107 µM)	20.9 (≈ 73.8 µM)		0	Active	77			Active	inactive
O=c1[nH]c(=S)[nH]c2nccc(-c3ccc4c(c3)CCCC4)c12	0.49 (≈ 1.58 µM)	27 (≈ 87.3 µM)	25.3 (≈ 81.8 µM)	18.2 (≈ 58.8 µM)	Active	0	Active	77	Active	Active	Active	Active
O=c1[nH]c(=O)c2c(-c3ccc4c(c3)CCCC4)ccnc2[nH]1	18.6 (≈ 63.4 µM)	39.9 (≈ 136 µM)	29.1 (≈ 99.2 µM)	24.4 (≈ 83.2 µM)								
O=C(/C=C\Nc1ccc(Cl)cc1)c1ccc2c(c1)CCCC2	7.9 (≈ 25.3 µM)	30.3 (≈ 97.2 µM)	19.9 (≈ 63.8 µM)	28.7 (≈ 92 µM)	inactive	0	Active	77				
